Measurements from ChEMBL document CHEMBL1145243, “Synthesis and bladder smooth muscle relaxing properties of substituted 3-amino-4-aryl-(and aralkyl-)cyclobut-3-ene-1,2-diones” (Bioorg Med Chem Lett, 2005).

Assays:
Type in all cases: functional
[1] = organism: Rattus norvegicus; test: Percent of reversal of rat bladder detrusor muscle relaxation (resulting from compound treatment) by addition of glyburide
[2] = organism: Rattus norvegicus; test: In vitro inhibitory concentration required to relax KCl-induced contractions in rat bladder detrusor muscle strips
[3] = organism: Rattus norvegicus; test: In vitro inhibitory concentration required to relax KCl-induced contractions in rat aortic rings; settings: Aorta
Outline: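 Rat aortic rings were contracted with KCl and then exposed to drug. The value is the drug concentration (μM) that relaxed the KCl-induced contraction by 50%, reported ± SE.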

[4] = Rattus norvegicus, read-out: IC50

| IC50 [2, 4] | IC50 [3] | IC50 [2] | Structure (SMILES) | Reversal [1] |
| --- | --- | --- | --- | --- |
| 0.37 µM | 0.064 µM | – | C[C@@H](Nc1c(Nc2ccc(C#N)cc2)c(=O)c1=O)C(C)(C)C | 110% |
| > 30 µM | – | – | CC(Nc1c(Cc2ccc(C#N)cc2)c(=O)c1=O)C(C)(C)C (stereo not given) | 0% |
| > 30 µM | – | – | COc1ccc(-c2c(NCCc3cccc(C(F)(F)F)c3)c(=O)c2=O)cc1 | 0% |
| > 30 µM | – | – | CC(Nc1c(/C=C/c2ccc(Br)cc2)c(=O)c1=O)C(C)(C)C (stereo not given) | 25% |
| > 30 µM | – | – | COc1ccc(C(C(C)=O)c2c(NC(C)C(C)(C)C)c(=O)c2=O)cc1 (stereo not given) | 0% |
| 16.2 µM | – | – | CC(=O)C(c1ccc(C(F)(F)F)cc1)c1c(NC(C)C(C)(C)C)c(=O)c1=O (stereo not given) | 0% |
| 2.5 µM | 37.6 µM | – | CCC(C)(C)/N=c1/c(-c2ccc(OC)cc2)c(O)c1=O | 0% |
| 27 µM | – | – | COc1ccc(-c2c(NC(C)c3ccccc3)c(=O)c2=O)cc1 (stereo not given) | 0% |
| 0.09 µM | 0.017 µM | – | CCc1cc(C#N)ccc1Nc1c(N[C@H](C)C(C)(C)C)c(=O)c1=O | 77% |
| > 30 µM | – | – | COc1ccc(Cc2c(NC(C)C(C)(C)C)c(=O)c2=O)cc1 (stereo not given) | 0% |
| > 30 µM | – | – | CCC(C)(C)Nc1c(-c2cccnc2)c(=O)c1=O | 0% |
| – | – | Contracted | CCC(C)(C)Nc1c(-c2ccc(OCCCc3ccccc3)cc2)c(=O)c1=O | – |
| > 30 µM | – | Contracted | CCC(C)(C)/N=c1/c(-c2cccc(OC)c2)c(O)c1=O | – |
| 12 µM | 46.2 µM | – | COc1ccc(-c2c(N(C)C(C)C)c(=O)c2=O)cc1 | 0% |
| 2.94 µM | – | – | CC(Nc1c(/C=C/c2ccc(C#N)cc2)c(=O)c1=O)C(C)(C)C (stereo not given) | 0% |
| > 30 µM | – | – | COc1ccc(-c2c(NCC(C)c3ccccc3)c(=O)c2=O)cc1 (stereo not given) | 0% |
